Test results published in ChEMBL document CHEMBL3259690, “Synthesis, structure-activity relationships, and biological studies of chromenochalcones as potential antileishmanial agents” (J Med Chem, 2014).
Calls of active or inactive are those of the source. The calls are words filed in the database; no cut-off is given here.

Columns and labels:
[1] = system: Leishmania donovani; experiment: Induction of apoptosis in Leishmania donovani MHOM/IN/80/Dd8 promastigotes assessed as drop in mitochondrial membrane potential at 0.78 uM after 24 hrs by JC-1 dye based flow cytometry (reference value: 5.87%); format: functional
[2] = system: Leishmania donovani; experiment: Induction of early apoptosis in Leishmania donovani MHOM/IN/80/Dd8 promastigotes at 0.78 uM after 24 hrs by Annexin V-FITC/propidium iodide staining based flow cytometry (reference value: 13.70%); format: functional
[3] = target: Albumin (Bos taurus, UniProt P02769); experiment: Binding affinity to bovine serum albumin at 1 mmol/L by fluorescence spectrophotometer analysis; format: ADME; conditions: cattle, isolated protein, 1000 µM
Sequence of Albumin (P02769 whole entry): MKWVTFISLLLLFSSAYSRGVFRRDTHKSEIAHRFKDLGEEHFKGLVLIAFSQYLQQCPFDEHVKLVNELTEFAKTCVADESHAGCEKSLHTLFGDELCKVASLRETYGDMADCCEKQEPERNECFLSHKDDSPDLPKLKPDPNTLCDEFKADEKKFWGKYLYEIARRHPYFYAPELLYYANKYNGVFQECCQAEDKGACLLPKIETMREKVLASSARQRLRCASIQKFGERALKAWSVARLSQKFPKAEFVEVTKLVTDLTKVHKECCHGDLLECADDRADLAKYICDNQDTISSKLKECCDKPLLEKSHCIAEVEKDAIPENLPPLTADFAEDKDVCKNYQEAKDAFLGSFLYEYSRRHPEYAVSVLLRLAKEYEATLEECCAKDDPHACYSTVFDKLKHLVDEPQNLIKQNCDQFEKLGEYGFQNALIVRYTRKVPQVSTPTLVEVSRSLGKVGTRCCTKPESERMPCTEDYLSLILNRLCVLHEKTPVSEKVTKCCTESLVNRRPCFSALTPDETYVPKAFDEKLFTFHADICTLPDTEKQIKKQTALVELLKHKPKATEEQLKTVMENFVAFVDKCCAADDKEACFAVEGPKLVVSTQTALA
How it was run: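 BSA at 1.00 × 10⁻⁵ mol/L in 0.10 M Tris-HCl, pH 7.4, titrated with successive additions of 1.00 × 10⁻³ mol/L compound stock. Excitation at 280 nm, emission recorded 300−450 nm. Quenching analysed by Stern–Volmer and modified Stern–Volmer equations (τ₀ = 10⁻⁸ s).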

[4] = system: Leishmania donovani; experiment: Antileishmanial activity against Leishmania donovani MHOM/IN/80/Dd8 amastigotes infected in syrian golden hamster assessed as decrease in parasite count in spleen at 50 mg/kg/day, po for 5 days measured on day 7 after last dose administration by giemsa staining; format: functional; conditions: MHOM/IN/80/Dd8, Spleen
How it was run: (§1)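 Golden hamsters of either sex infected intracardially with 1 × 10⁷ L. donovani Dd8 amastigotes. After 15−20 days, pretreatment spleen biopsy; animals with +1 grade infection (5−10 amastigotes/100 spleen cell nuclei) used, 5−6 per compound. Aqueous suspensions dosed IP or PO for 5−10 consecutive days starting 2 days after biopsy. Splenic biopsies on day 7 and 28 after last dose, Giemsa counts; PI = 100 − [(ANAT×100)/(INAT×TIUC)].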

[5] = Half life in syrian golden hamster liver S9 fraction at 10 uM in presence of NADPH; format: ADME, subcellular, Mesocricetus auratus
How it was run: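 Hamster liver S9 (2 mg/mL protein), 50 mM Tris, 20 mM MgCl₂, 2 mM NADPH preincubated 10 min, then compound added at 10 μM final (1% organic) at 37 °C in triplicate. Sampled 0−60 min; no-NADPH control sampled at 0, 15, 30 and 60 min. Quenched with ice-cold methanol, extracted by LLE. Data as % parent remaining versus 0 min; testosterone as positive control.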

[6] = system: Leishmania donovani; experiment: Antileishmanial activity against intracellular amastigote form of Leishmania donovani MHOM/IN/80/Dd8 expressing luciferase gene infected in mouse J774A1 cells after 72 hrs by luminescence analysis; format: functional, organism-based; conditions: MHOM/IN/80/Dd8, J774.A1, 72 h
How it was run: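 J774A.1 macrophages (4 × 10⁴/mL, RPMI-1640 + 10% HIFBS, 37 °C, 5% CO₂), after 24 h infected with stationary-phase luciferase promastigotes (4 × 10⁵/mL). Free parasites washed off after 24 h. Compound added at up to 7 dilutions from 40 μM for 72 h. Luminescence read after Steady Glo in PBS. IC₅₀ from four-parameter Hill fit; at least duplicate measurements.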

[7] = system: Leishmania donovani; experiment: Antileishmanial activity against Leishmania donovani MHOM/IN/80/Dd8 amastigotes infected in syrian golden hamster assessed as decrease in parasite count in spleen at 50 mg/kg/day, po for 5 days measured on day 28 after last dose administration by giemsa staining; format: functional; conditions: MHOM/IN/80/Dd8, Spleen; how it was run: as §1
[8] = system: Leishmania donovani; experiment: Induction of apoptosis in Leishmania donovani MHOM/IN/80/Dd8 promastigotes assessed as drop in mitochondrial membrane potential at 0.78 uM after 72 hrs by JC-1 dye based flow cytometry (reference value: 5.87%); format: functional
[9] = Terminal half life in Syrian golden hamster at 100 mg/kg, po administered via gavage as single dose by HPLC-UV analysis; format: ADME, organism-based, Mesocricetus auratus; design: dose 100 mg/kg, route oral; conditions: in vivo, read-out: beta t1/2 (converted)
How it was run: (§2)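 Male Syrian golden hamsters (100 ± 15 g) given a single oral dose of 100 mg/kg. Plasma stored at −70 °C and assayed by HPLC-UV. Concentration–time profiles analysed non-compartmentally; values mean ± SD.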

[10] = system: Leishmania donovani; experiment: Induction of early apoptosis in Leishmania donovani MHOM/IN/80/Dd8 promastigotes at 0.78 uM after 48 hrs by Annexin V-FITC/propidium iodide staining based flow cytometry (reference value: 13.70%); format: functional
[11] = system: J774.A1; experiment: Increase in TNF-alpha production in mouse J774A1 cells infected with Leishmania donovani at IC50 concentration after 24 hrs by sandwich ELISA relative to control; format: functional
How it was run: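 J774A.1 macrophages (1 × 10⁶) infected with Leishmania at 1:10, treated in 6-well plates at the compound's IC₅₀ concentration, 37 °C, CO₂. Supernatants from normal, infected-untreated and infected-treated cells collected after 24 h. IL-12, TNF-α, IL-10 and TGF-β measured by sandwich ELISA at 450 nm, in pg/mL. Two independent experiments in duplicate, mean ± SD; Student's t test against infected control.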

[12] = AUC (0 to infinity) in Syrian golden hamster at 100 mg/kg, po administered via gavage as single dose by HPLC-UV analysis; format: ADME, organism-based, Mesocricetus auratus; design: time infinity, dose 100 mg/kg, route oral; conditions: plasma
[13] = system: Leishmania donovani; experiment: Induction of early apoptosis in Leishmania donovani MHOM/IN/80/Dd8 promastigotes at 0.78 uM after 6 hrs by Annexin V-FITC/propidium iodide staining based flow cytometry (reference value: 13.70%); format: functional
[14] = Tmax in Syrian golden hamster at 100 mg/kg, po administered via gavage as single dose by HPLC-UV analysis; format: ADME, organism-based, Mesocricetus auratus; design: dose 100 mg/kg, route oral; conditions: in vivo; how it was run: as §2
[15] = system: Leishmania donovani; experiment: Induction of apoptosis in Leishmania donovani MHOM/IN/80/Dd8 promastigotes assessed as drop in mitochondrial membrane potential at 0.78 uM after 48 hrs by JC-1 dye based flow cytometry (reference value: 5.87%); format: functional
[16] = system: Leishmania donovani; experiment: Induction of necrosis in Leishmania donovani MHOM/IN/80/Dd8 promastigotes at 0.78 uM after 72 hrs by Annexin V-FITC/propidium iodide staining based flow cytometry; format: functional, organism-based
[17] = system: Leishmania donovani; experiment: Induction of early apoptosis in Leishmania donovani MHOM/IN/80/Dd8 promastigotes at 0.78 uM after 72 hrs by Annexin V-FITC/propidium iodide staining based flow cytometry (reference value: 13.70%); format: functional
[18] = Stability of the compound in simulated intestinal fluid assessed as compound degradation at 10 uM by HPLC-UV analysis; format: physicochemical; conditions: read-out: Drug degradation
How it was run: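 Simulated gastric and intestinal fluids made to USP specifications. Compound at 10 μM incubated in SGF sampled at 0, 15, 30 and 60 min, and in SIF at 0, 30, 60, 90 and 120 min. Mean ± SEM.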

[19] = system: Syrian golden hamster; experiment: Toxicity in Syrian golden hamster at 100 mg/kg, po administered via gavage as single dose; format: organism-based, Mesocricetus auratus; design: dose 100 mg/kg, route oral; conditions: in vivo
[20] = Cytotoxicity against African green monkey Vero cells after 72 hrs by MTT assay; format: cell-based; conditions: chlorocebus sabaeus
How it was run: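 Vero cells at 1 × 10⁵/mL exposed to seven concentrations from 400 μM at 37 °C, 5% CO₂, for 72 h. MTT (5 mg/mL) added for 2 h at 37 °C, formazan dissolved in DMSO, absorbance read at 544 nm. CC₅₀ estimated by the Huber and Koella method; at least duplicate measurements.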

[21] = Apparent oral volume of distribution in Syrian golden hamster at 100 mg/kg, po administered via gavage as single dose by HPLC-UV analysis; format: ADME, organism-based, Mesocricetus auratus; design: dose 100 mg/kg, route oral; conditions: in vivo; how it was run: as §2

KSV [3]: 2.7 ×10⁵ L/mol | Kq [3]: 2.7 ×10¹³ L/mol/s | half-life at 10 µM [5]: 37.8 min | IC50 [6]: 5.4 µM | half-life [9]: 444 min | AUC(0-inf) [12]: 3700 ng·h/mL | Tmax [14]: 37.5 min | degraded at 10 µM [18]: 30% | Vd/F [21]: 392 L/kg
Structure (SMILES): CC(C)=CCCC1(C)C=Cc2c(ccc(C(=O)/C=C/c3cccnc3)c2O)O1 (configuration not stated)
Activity [1]: 31.88% | Activity [2]: 30.79% | inhibition in vivo at 50 mg/kg/day [4]: 49% | inhibition in vivo at 50 mg/kg/day [7]: 55.4% | Activity [8]: 69.59% | Activity [10]: 37.62% | fold change (FC) [11]: 11.6 | Activity [13]: 27.04% | Activity [15]: 61.67% | Activity [16]: inactive | Activity [17]: 66.14% | Activity [19]: Non-toxic | CC50 at 72 h [20]: 40.7 µM
